Data reported in ChEMBL document CHEMBL3797152, “Minimum structural requirements for cell membrane leakage-mediated anti-MRSA activity of macrocyclic bis(bibenzyl)s” (2016).
Values after ≈ are worked out from the molar mass of the structure shown. Active and inactive are the calls of the source. No cut-off for these calls is given here.

How the values were obtained:
[1] = test system: Staphylococcus aureus; assay: Antimicrobial activity against methicillin-resistant Staphylococcus aureus OM481 clinical isolate after 18 to 20 hrs by liquid microdilution method; type: functional
[2] = test system: Staphylococcus aureus; assay: Increase in cytoplasmic membrane permeability in Staphylococcus aureus N315 cells assessed as influx of EtBr by fluorescence assay; type: functional, organism-based
Procedure, shortened: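 Energized S. aureus N315 cells; EtBr uptake followed as rise in fluorescence (excitation 530 nm, emission 600 nm) immediately after adding test compound.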

[3] = test system: Staphylococcus aureus; assay: Antimicrobial activity against 2-phenoxyphenol/methicillin-resistant Staphylococcus aureus after 18 to 20 hrs by liquid microdilution method; type: functional
[4] = test system: Staphylococcus aureus; assay: Antimicrobial activity against methicillin-resistant Staphylococcus aureus N315 after 18 to 20 hrs by liquid microdilution method; type: functional
[5] = test system: Staphylococcus aureus; assay: Increase in cytoplasmic membrane permeability in Staphylococcus aureus N315 cells assessed as efflux of EtBr by fluorescence assay; type: functional, organism-based
Procedure, shortened: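 EtBr-loaded S. aureus N315 cells; EtBr release followed as fall in fluorescence (excitation 530 nm, emission 600 nm) after adding test compound.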

[6] = test system: Staphylococcus aureus; assay: Effect on membrane permeability assessed as decrease in intracellular potassium levels in Staphylococcus aureus N315 cells by ICP-OES analysis; type: functional, organism-based
[7] = test system: Staphylococcus aureus; assay: Bactericidal activity against Staphylococcus aureus N315 cells assessed as reduction of bacterial burden at 4 times MIC up to 24 hrs; type: functional, organism-based
Procedure, shortened: (§1)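 S. aureus N315 (MRSA strain) survival assay: compound added at 1× or 4× its MIC, with MIC determined by liquid microdilution. Read-out is the number of viable cells remaining over time after addition.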

[8] = test system: Staphylococcus aureus; assay: Bactericidal activity against Staphylococcus aureus N315 cells assessed as reduction of bacterial burden at MIC up to 24 hrs; type: functional; procedure, shortened: as §1
[9] = test system: Staphylococcus aureus; assay: Effect on membrane permeability assessed as increase in intracellular sodium levels in Staphylococcus aureus N315 cells by ICP-OES analysis; type: functional, organism-based

SMILES | MIC [1] [µg/mL] | Activity [2] | MIC [3] [µg/mL] | MIC [4] [µg/mL] | Activity [5] | Activity [6] | Activity [7] | Activity [8] [log10CFU/ml] | Activity [9]
Cc1cc(O)ccc1-c1ccc(CCc2ccccc2)cc1O | 16 (≈ 52.6 µM) | Active | 16 (≈ 52.6 µM) | 16 (≈ 52.6 µM) | Active | – | – | – | –
Oc1ccc(CCc2cccc(O)c2)cc1 [LUNULARIN] | > 128 | – | > 128 | > 128 | – | – | – | – | –
Oc1ccc2c(c1)CCc1ccc(cc1)Oc1cc(ccc1O)CCc1ccc-2c(O)c1 [RICCARDI C] | 2 (≈ 4.71 µM) | – | 2 (≈ 4.71 µM) | 2 (≈ 4.71 µM) | – | – | – | – | –
Oc1ccc(-c2ccccc2O)cc1 | > 128 | – | > 128 | > 128 | – | – | – | – | –
Oc1ccc(-c2ccc(CCc3ccccc3)cc2O)c(CCc2ccccc2)c1 | 8 (≈ 20.3 µM) | Active | 8 (≈ 20.3 µM) | 8 (≈ 20.3 µM) | Active | Active | Active | 3 | Active
Oc1ccc2c(c1)CCc1cccc(c1)-c1cccc(c1)CCc1ccc-2c(O)c1 | 0.5 (≈ 1.27 µM) | – | 0.5 (≈ 1.27 µM) | 0.5 (≈ 1.27 µM) | – | – | – | – | –
Oc1ccccc1Oc1ccccc1 | 8 (≈ 43 µM) | – | > 128 | 8 (≈ 43 µM) | – | – | – | – | –
